ChEMBL document CHEMBL1125367 (J Med Chem, 1992)

Tests used:
[1] = target: D(1A) dopamine receptor (Rattus norvegicus) (UniProt P18901); assay: Selectivity index of D1 receptor to that of D2 receptor was determined
How it was run: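 Index equals IC50 at D-1 ([3H]SCH 23390 binding) divided by IC50 at D-2 ([3H]spiperone binding), both measured in rat striatal membrane competition assays.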

[2] = target: D(1A) dopamine receptor (Rattus norvegicus) (UniProt P18901); assay: Percent stimulation of adenylate cyclase activity at dopamine receptor D1 of Rat Striatum at 1 uM; assay type: functional; details: values are per cent of control
[3] = target: T1, D(1A) dopamine receptor (Rattus norvegicus, UniProt P18901); assay: (§1) Inhibitory activity against [3H]-SCH- 23390 in Rat Striatal membrane; assay type: cell membranes
[4] = target: D(1A) dopamine receptor (Rattus norvegicus) (UniProt P18901); assay: The percentage stimulation of adenylate cyclase activity of compound was measured on dopamine receptor D1 of Rat Striatum at 0.1 uM; assay type: functional
[5] = target: D(1A) dopamine receptor (Rattus norvegicus) (UniProt P18901); assay: The percentage stimulation of adenylate cyclase activity of compound was measured on dopamine receptor D1 of Rat Striatum at 10 uM; assay type: functional; details: values are per cent of control
[6] = target: D(2) dopamine receptor (Rattus norvegicus) (UniProt P61169); assay: The percentage inhibition of adenylate cyclase activity of compound was measured on dopamine receptor D2 of Rat Striatum at 0.01 micro M; details: values are per cent of control
How it was run: (§2)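 D-2 inhibition of basal adenylate cyclase in rat striatal synaptic membranes, 20-30 μg protein. Medium: Tris-HCl pH 7.4, 100 mM NaCl, 0.5 mM ATP, 50 μM GTP, IBMX, [α-32P]ATP, with 0.1 μM SCH 23390 present to block D-1. Incubation 20 min at 25 °C, followed by double-column cAMP isolation. Activity is given as % of basal, quadruplicates, three experiments.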

[7] = target: D(2) dopamine receptor (Rattus norvegicus) (UniProt P61169); assay: The percentage inhibition of adenylate cyclase activity of compound was measured on dopamine receptor D2 of Rat Striatum at 0.1 micro M; details: values are per cent of control; how it was run: as §2
[8] = target: D(2) dopamine receptor (Rattus norvegicus, UniProt P61169); assay: Inhibitory activity against [3H]spiperone in Rat Striatal membrane; assay type: cell membranes
[9] = target: D(1A) dopamine receptor (Rattus norvegicus) (UniProt P18901); assay: The percentage stimulation of adenylate cyclase activity of compound was measured on dopamine receptor D1 of Rat Striatum at 0.01 uM; assay type: functional
[10] = target: D(2) dopamine receptor (Rattus norvegicus) (UniProt P61169); assay: The percentage inhibition of adenylate cyclase activity of compound was measured on dopamine receptor D2 of Rat Striatum at 10 micro M; details: values are per cent of control; how it was run: as §2
[11] = target: D(2) dopamine receptor (Rattus norvegicus) (UniProt P61169); assay: The percentage inhibition of adenylate cyclase activity of compound was measured on dopamine receptor D2 of Rat Striatum at 1 micro M; details: values are per cent of control; how it was run: as §2
[12] = target: D(1A) dopamine receptor (Rattus norvegicus) (UniProt P18901); assay: The percentage stimulation of adenylate cyclase activity of compound was measured on dopamine receptor D1 of Rat Striatum at 0.1uM; assay type: functional
[13] = target: T1, D(1A) dopamine receptor; assay: as §1; assay type: cell membranes; remark: listed apart in the source
How it was run: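 Competition binding on rat striatal membranes. The D-1 site was labelled with [3H]SCH 23390 and the D-2 site with [3H]spiperone. IC50 is the concentration giving half-maximal inhibition of binding, reported as mean ± SEM.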

Sequence of D(2) dopamine receptor (P61169 whole entry): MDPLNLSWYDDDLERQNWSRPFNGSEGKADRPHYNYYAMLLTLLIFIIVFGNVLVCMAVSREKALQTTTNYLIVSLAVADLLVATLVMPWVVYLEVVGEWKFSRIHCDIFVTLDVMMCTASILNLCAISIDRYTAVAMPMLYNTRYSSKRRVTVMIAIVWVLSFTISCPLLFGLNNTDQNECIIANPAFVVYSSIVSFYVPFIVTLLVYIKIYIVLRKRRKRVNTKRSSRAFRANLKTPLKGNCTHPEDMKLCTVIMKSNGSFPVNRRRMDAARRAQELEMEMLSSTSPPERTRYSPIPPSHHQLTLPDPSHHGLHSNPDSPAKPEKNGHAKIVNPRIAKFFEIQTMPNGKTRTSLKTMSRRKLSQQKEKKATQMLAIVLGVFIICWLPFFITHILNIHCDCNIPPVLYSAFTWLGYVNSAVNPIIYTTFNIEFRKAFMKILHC
Sequence of D(2) dopamine receptor (Rattus norvegicus) (P61169 whole entry): as above
Sequence of D(1A) dopamine receptor (Rattus norvegicus) (P18901 whole entry): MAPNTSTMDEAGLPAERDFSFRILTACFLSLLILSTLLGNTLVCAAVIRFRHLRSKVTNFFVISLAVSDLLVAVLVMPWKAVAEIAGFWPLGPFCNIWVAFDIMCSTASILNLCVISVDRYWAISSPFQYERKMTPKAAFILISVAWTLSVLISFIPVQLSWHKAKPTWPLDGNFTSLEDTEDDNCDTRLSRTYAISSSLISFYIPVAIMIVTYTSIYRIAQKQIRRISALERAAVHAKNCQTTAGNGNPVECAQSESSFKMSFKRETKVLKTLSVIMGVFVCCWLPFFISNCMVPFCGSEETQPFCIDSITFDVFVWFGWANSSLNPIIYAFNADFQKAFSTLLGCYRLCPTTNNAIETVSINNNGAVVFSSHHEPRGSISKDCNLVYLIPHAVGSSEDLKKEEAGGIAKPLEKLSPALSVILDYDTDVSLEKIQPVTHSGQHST
T1 sequence (P18901 whole entry): as above

SMILES | Ratio [1] | residual activity [2] [%] | IC50 [3] [µM] | stimulation [4] [%] | residual activity [5] [%] | residual activity [6] [%] | residual activity [7] [%] | IC50 [8] [µM] | stimulation [9] [%] | residual activity [10] [%] | residual activity [11] [%] | stimulation [12] [%] | residual activity ([4]; values are per cent of control) [%] | IC50 [13] [µM] | residual activity ([9]; values are per cent of control) [%]
CCCN(CCc1cccc(O)c1)CCc1ccc(Cl)c(O)c1 | 15.3 | 125 | 11.2 | 116 | 128 | 94 | 91 | 0.73 | 103 | 81 | 83 |  |  |  | 
NCCc1ccc(O)c(O)c1 |  | 110 |  | 113 |  | 95 | 92 |  | 104 | 83 | 87 |  |  |  | 
Br.CCCN(CCC)CCc1ccc(Cl)c(O)c1 | 3.93 | 105 | 50.7 | 101 | 115 | 96 | 88 | 12.9 |  | 86 | 90 |  |  |  | 
Br.CCCN(CCCc1ccc(O)cc1)CCc1ccc(Cl)c(O)c1 | 19.9 | 100 | 16.9 |  | 110 | 96.4 | 86 | 0.85 |  |  | 82 | 101 |  |  | 
Br.NCCc1ccc(Cl)c(O)c1 | 0.96 | 95 | 25.3 | 98 | 105 | 101 | 90 | 26.3 |  | 84 | 87 |  |  |  | 
CCCN(CCc1ccc(O)cc1)CCc1ccc(Cl)c(O)c1 | 20.1 | 136 |  |  | 136 | 92 | 81 | 0.9 |  | 74 | 74 |  | 130 | 18.1 | 126
CCCN(CCc1ccccc1)CCc1cccc(O)c1 | 124 |  | 92.8 |  |  |  | 95 | 0.75 |  | 84 | 86 |  |  |  | 
CCCN(CCc1ccccc1)CCc1ccc(Cl)c(O)c1 | 17.6 | 118 | 24.4 | 113 | 128 | 93 | 86 | 1.39 | 104 | 76 | 78 |  |  |  | 
